# The source made the active and inactive calls.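 How the source made its calls: active means inhibition of the malaria parasite aminopeptidase at 45% or more; inactive means inhibition below 45%.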
# Target: Aminopeptidase N (Plasmodium falciparum (isolate 3D7)) (UniProt O96935)
# Test: recombinant PfM1AAP inhibitors, late-stage follow-up, biochemical, fluorescence, recombinant enzyme, assay provider (AID 492978)
# Conditions: H-Leu-NHMec fluorescence, at 5 µM, active compounds read high
# In short: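 Test system – recombinant P. falciparum M1 aminopeptidase · Input – enzyme at 1 µg/mL · Medium – 25 mM Tris-HCl buffer, pH 7.5 · Read-out basis – % inhibition relative to uninhibited enzyme · Schedule – 10 min enzyme–compound preincubation, then 30 min kinetic read · Control set – no-inhibitor enzyme wells and no-enzyme background wells · Technique – kinetic fluorescence, excitation 370 nm, emission 460 nm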
# Sequence of Aminopeptidase N (Plasmodium falciparum (isolate 3D7)) (O96935 whole entry, looked up): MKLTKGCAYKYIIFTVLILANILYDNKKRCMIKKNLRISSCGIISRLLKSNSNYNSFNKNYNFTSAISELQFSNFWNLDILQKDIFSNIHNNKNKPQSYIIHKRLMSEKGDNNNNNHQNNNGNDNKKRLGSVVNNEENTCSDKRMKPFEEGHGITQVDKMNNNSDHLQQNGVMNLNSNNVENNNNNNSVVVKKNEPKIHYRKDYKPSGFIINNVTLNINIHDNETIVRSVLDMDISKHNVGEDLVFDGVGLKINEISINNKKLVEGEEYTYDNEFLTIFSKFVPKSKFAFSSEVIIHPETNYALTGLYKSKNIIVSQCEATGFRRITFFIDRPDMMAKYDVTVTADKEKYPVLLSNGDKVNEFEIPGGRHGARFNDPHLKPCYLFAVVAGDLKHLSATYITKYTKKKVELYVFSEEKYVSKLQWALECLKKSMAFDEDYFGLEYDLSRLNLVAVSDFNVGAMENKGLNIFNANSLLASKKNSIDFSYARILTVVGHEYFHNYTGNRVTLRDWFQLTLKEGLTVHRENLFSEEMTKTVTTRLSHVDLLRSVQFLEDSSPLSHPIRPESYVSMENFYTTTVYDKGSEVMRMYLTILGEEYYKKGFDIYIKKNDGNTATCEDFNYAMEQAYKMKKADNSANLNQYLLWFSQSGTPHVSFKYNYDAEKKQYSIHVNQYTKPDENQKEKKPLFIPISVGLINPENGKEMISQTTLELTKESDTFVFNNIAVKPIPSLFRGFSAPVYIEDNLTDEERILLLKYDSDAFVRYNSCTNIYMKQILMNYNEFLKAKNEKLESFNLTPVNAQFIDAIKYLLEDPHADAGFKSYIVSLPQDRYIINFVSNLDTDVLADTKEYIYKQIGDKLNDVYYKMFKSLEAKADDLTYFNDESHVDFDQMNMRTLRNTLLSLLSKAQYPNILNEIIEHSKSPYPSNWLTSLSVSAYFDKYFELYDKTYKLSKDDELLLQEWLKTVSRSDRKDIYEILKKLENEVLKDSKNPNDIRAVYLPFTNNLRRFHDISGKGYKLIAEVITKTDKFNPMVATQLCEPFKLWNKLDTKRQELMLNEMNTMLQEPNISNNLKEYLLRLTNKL
row,SMILES,inhibition
1,O=C(O)CCC(=O)N1N=C(c2c(-c3ccccc3)c3cc(Cl)ccc3[nH]c2=O)CC1c1cccs1 (stereo not drawn),13% (inactive)
2,O=C(NCCC1=CCCCC1)C1CCN(S(=O)(=O)c2ccc(Br)s2)CC1,45%
3,O=C(Nn1c(C2CCC2)nc2ccccc2c1=O)c1cccs1,8% (inactive)
4,O=C(NCc1cccc(F)c1)C1CCN(S(=O)(=O)Cc2ccccc2)CC1,69%
5,COc1ccc(C2CC(c3c(-c4ccccc4)c4cc(Cl)ccc4[nH]c3=O)=NN2C(=O)CCC(=O)O)cc1 (stereo not drawn),0% (inactive)
6,O=C1N=c2ccccc2=C1c1sc(=S)n(NC(=O)c2cccc(O)c2)c1O,48%
7,O=C(NCc1ccco1)C1CCCN(S(=O)(=O)c2cccc3nonc23)C1 (stereo not drawn),17% (inactive)
8,COc1ccccc1-c1nc2ccccc2c(=O)n1NC(=O)c1cccs1,38% (inactive)
9,O=C1/C(=C/c2cccs2)SC(=S)N1NS(=O)(=O)c1ccccc1,20% (inactive)
10,O=C1N=c2ccccc2=C1c1sc(=S)n(NC(=O)c2ccccc2)c1O,13% (inactive)
11,O=C(O)CCC(=O)N1N=C(c2c(-c3ccccc3)c3cc(Cl)ccc3[nH]c2=O)CC1c1ccco1 (stereo not drawn),13% (inactive)
12,CC(=O)N1N=C(c2c(O)n(C)c(=O)n(C)c2=O)CC1c1ccccc1 (stereo not drawn),7% (inactive)
13,COc1ccc(OC)c(/C=C2\SC(=S)N(C(C(=O)O)c3ccccc3)C2=O)c1 (stereo not drawn),16% (inactive)
